Assay results reported in article PMC6287413 (Drug Design, Development and Therapy, 2018).
Where a SMILES comes first, the peptide text is derived from it.

Target: T1, PTP1B (Homo sapiens, UniProt P18031)
T1 sequence (P18031 1-435): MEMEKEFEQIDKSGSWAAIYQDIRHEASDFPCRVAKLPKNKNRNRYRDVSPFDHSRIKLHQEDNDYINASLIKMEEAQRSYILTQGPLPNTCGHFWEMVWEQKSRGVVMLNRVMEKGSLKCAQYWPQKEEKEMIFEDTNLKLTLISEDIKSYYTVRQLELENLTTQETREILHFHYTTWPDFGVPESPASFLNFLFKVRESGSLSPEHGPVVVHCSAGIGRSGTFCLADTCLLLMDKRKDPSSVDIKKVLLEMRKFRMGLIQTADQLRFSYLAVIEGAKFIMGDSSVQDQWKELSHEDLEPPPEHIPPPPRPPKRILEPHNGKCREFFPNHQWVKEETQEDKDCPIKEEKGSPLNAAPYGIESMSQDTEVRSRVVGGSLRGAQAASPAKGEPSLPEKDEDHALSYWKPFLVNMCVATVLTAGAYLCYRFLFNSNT
Experiment: Inhibitory activity analysis with recombinant PTP1B phosphatase
Format: biochemical
Outline: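 Recombinant phosphatase at 1.5 µg/mL […] final in 10 mM HEPES, pH 7.4. Each enzyme was left untreated (control) or treated with peptide solutions over a range of concentrations and incubation times, at 37°C. Para-nitrophenyl phosphate (2 mM) was the chromogenic substrate, read at 405 nm. Every experiment was run three or more times.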

IC50 | SMILES
52.6 ± 3.7 µM | N[C@@H](CC(=O)O)C(=O)N[C@@H](Cc1ccccc1)C(=O)O [Asp-Phe] (H-Asp-Phe-OH)
255 ± 29.4 µM | N[C@@H](Cc1ccccc1)C(=O)N[C@@H](CC(=O)O)C(=O)N[C@@H](Cc1ccccc1)C(=O)O [Phe-Asp-Phe] (H-Phe-Asp-Phe-OH)
52.1 ± 1.4 µM | N[C@@H](Cc1ccccc1)C(=O)N[C@@H](CC(=O)O)C(=O)O [Phe-Asp] (H-Phe-Asp-OH)
104 ± 15.9 µM | N[C@@H](Cc1ccccc1)C(=O)N[C@@H](Cc1ccccc1)C(=O)N[C@@H](CC(=O)O)C(=O)O [Phe-Phe-Asp] (H-Phe-Phe-Asp-OH)
